Assay [1] has as its target T1, Orotidine phosphate decarboxylase (Plasmodium falciparum, UniProt Q8T6J6).
T1 sequence (Q8T6J6 whole entry): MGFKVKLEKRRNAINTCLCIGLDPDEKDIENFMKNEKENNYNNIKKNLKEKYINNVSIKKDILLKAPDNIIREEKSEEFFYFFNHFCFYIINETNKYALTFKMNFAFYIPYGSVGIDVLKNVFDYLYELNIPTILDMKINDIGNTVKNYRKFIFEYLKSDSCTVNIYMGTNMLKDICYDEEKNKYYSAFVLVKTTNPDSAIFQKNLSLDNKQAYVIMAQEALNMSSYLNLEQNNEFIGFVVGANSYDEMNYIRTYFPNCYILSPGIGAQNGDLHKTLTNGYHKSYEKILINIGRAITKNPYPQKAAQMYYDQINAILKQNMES
The assay is described as follows: Inhibition of Plasmodium falciparum ODCase by isothermal titration calorimetry. The method in brief: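 Recombinant P. falciparum enzyme, preincubated overnight at room temperature in 50 mM Tris, 40 mM NaCl, 20 mM DTT. ITC at 37 °C in 50 mM Tris, 20 mM DTT, pH 7.5, with 60 nM enzyme and 12 μM substrate. Substrate injection into enzyme–inhibitor mix started the reaction. Triplicate runs; competitive Ki derived from rate versus [S] and double-reciprocal plots.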
(In ITC the heat of successive injections is recorded.)

Assay [2] has as its target Orotidine 5'-phosphate decarboxylase (Methanobacterium thermoautotrophicum, UniProt O26232). The assay is described as follows: Inhibition of Methanobacterium thermoautotrophicum ODCase by isothermal titration calorimetry. Set-up: species or system Methanothermobacter thermautotrophicus. The procedure, abridged: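 Recombinant M. thermoautotrophicum enzyme, preincubated overnight at room temperature in 50 mM Tris, 40 mM NaCl, 20 mM DTT. Activity read by ITC at 55 °C in 50 mM Tris, 20 mM DTT, pH 7.5, with 20 nM enzyme and 40 μM substrate; inhibitor 0–100 μM. Substrate injection into enzyme–inhibitor mix started the reaction. Triplicates; competitive Ki from rate versus [S] and double-reciprocal plots.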

Assay [3] deals with T2, Uridine 5'-monophosphate synthase (Homo sapiens, UniProt P11172).
T2 sequence (P11172 whole entry): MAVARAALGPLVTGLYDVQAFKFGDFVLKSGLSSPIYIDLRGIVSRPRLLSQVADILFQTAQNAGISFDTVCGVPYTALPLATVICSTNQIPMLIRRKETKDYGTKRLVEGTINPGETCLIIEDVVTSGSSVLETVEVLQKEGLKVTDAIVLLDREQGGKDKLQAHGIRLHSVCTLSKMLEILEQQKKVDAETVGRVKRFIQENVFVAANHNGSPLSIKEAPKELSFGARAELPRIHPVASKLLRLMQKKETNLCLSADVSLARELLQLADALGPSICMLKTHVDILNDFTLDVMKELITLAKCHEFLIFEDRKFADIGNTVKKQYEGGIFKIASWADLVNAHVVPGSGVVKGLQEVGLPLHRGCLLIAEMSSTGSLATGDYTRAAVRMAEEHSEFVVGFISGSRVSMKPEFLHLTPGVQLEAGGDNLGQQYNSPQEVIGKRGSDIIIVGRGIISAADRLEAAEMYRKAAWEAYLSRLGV
The assay is described as follows: Inhibition of human ODCase by isothermal titration calorimetry. The method in brief:
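Recombinant human enzyme, preincubated overnight at room temperature in 50 mM Tris, 40 mM NaCl, 20 mM DTT. Substrate injection into enzyme–inhibitor mix started the reaction. Triplicates; competitive Ki from rate versus [S] and double-reciprocal analysis.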

In a further assay the test system is Plasmodium falciparum. Put plainly: Antimalarial activity against Plasmodium falciparum incubated for 48 hrs by fluorescence-based SYBR-green assay. Type of assay: functional, organism-based. The procedure, abridged: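 P. falciparum ItG line grown in human O erythrocytes in RPMI 1640 with 10% human serum and 50 μM hypoxanthine. Compound stock was 10 mg/mL in RPMI, filter-sterilized, then serially diluted up to 500 μg/mL with constant parasite numbers. Plates were held 48 h under 3% CO2/2% O2/95% N2 and read by SYBR Green/Triton X-100 fluorescence. Quadruplicates; IC50 by nonlinear regression of dose–response.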

Values after ≈ are worked out from the molar mass of the structure shown.

Orotidine 5'-phosphate decarboxylase, sequence (O26232 whole entry): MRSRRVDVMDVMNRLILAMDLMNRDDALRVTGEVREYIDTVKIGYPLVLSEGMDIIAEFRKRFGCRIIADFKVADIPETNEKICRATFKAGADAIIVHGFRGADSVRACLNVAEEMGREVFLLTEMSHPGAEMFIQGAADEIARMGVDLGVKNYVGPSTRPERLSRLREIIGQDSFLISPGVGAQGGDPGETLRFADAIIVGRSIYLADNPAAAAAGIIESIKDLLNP

As for `O=c1ccn([C@@H]2O[C@H](COP(=O)(O)O)[C@@H](O)[C@H]2O)c(=O)[nH]1`, the Ki is 210 µM in assay [1], 330 µM in assay [2] and 220 µM in assay [3].
On to `Nc1ccn([C@@H]2O[C@H](COP(=O)(O)O)[C@@H](O)[C@H]2O)c(=O)[n+]1[O-]`, for which the values for the Ki in assay [1] and in assay [2] were 22.1 µM and 11.1 µM, respectively.
In the case of `O=c1nc(NO)ccn1[C@@H]1O[C@H](COP(=O)(O)O)[C@@H](O)[C@H]1O`, the Ki in assay [1] was above 1000 µM.
Compound `Nc1ccn([C@@H]2O[C@H](CO)[C@@H](O)[C@H]2O)c(=O)[n+]1[O-]` displayed an IC50 in the assay on Plasmodium falciparum of 411 µg/mL (≈ 1590 µM).
As to `Nc1ccn([C@@H]2O[C@H](COP(=O)(O)O)[C@@H](O)[C@H]2O)c(=O)n1`, the inhibition constant (Ki) is above 10000 µM in assay [1], 1200 µM in assay [2] and 1400 µM in assay [3].
The compound `O=c1nc(NO)ccn1[C@@H]1O[C@H](CO)[C@@H](O)[C@H]1O` [N-HYDROXYCYTIDINE] returned an IC50 in the assay on Plasmodium falciparum of 610 µg/mL (≈ 2350 µM).

The Ki is the equilibrium dissociation constant of an inhibitor or competing ligand from its target. A low value points to tighter binding. In general, IC50 refers to the concentration needed to halve the response being measured.

The values above are taken from ChEMBL document CHEMBL2177049, “Novel cytidine-based orotidine-5'-monophosphate decarboxylase inhibitors with an unusual twist” (J Med Chem, 2012).
